Here are results for eight compounds from ChEMBL document CHEMBL4359929, “Piperidine and piperazine inhibitors of fatty acid amide hydrolase targeting excitotoxic pathology” (Bioorg Med Chem, 2019).

pIC50: −log10 of the molar value. Activity calls are given as the source filed them. The rule behind the calls is not given here.

For data set [1], the target named is Cannabinoid receptor 1 (Rattus norvegicus) (UniProt P20272). Kind of data set: Displacement of [3H]CP55940 from CB1 receptor in rat brain by competition-equilibrium binding analysis. (In general: Displacement assays read how much labelled ligand stays bound in the presence of the test substance.)
Target sequence in this assay (P20272 whole entry, looked up): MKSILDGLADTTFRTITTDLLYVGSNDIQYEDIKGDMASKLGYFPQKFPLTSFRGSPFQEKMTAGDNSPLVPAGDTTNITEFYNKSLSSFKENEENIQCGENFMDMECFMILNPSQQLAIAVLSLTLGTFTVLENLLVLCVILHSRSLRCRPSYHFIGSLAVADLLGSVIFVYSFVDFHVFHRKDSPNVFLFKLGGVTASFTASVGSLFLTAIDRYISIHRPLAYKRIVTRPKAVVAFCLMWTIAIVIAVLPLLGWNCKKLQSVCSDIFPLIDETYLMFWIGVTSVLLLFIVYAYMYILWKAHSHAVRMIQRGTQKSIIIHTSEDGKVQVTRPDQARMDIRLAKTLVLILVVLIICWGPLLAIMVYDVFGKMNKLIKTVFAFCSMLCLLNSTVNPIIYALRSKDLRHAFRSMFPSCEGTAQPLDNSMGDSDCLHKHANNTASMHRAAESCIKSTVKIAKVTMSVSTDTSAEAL
Data set [2] addresses Cannabinoid receptor 2 (Mus musculus) (UniProt P47936). As to the kind of experiment: Displacement of [3H]CP55940 from mouse CB2 receptor expressed in HEK293 cells by competition-equilibrium binding analysis. It counts as cell-based. In short, it runs like this: (§1)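 HEK293 cell membranes expressing mouse or human CB2; competition-equilibrium binding against [3H]CP-55,940.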

In data set [3] the target is Cannabinoid receptor 1 (Rattus norvegicus) (UniProt P20272). Kind of data set: Displacement of [3H]CP55940 from CB1 receptor in rat brain by competition-equilibrium binding analysis. Format: tissue-based. An outline of the steps:
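Rat brain membranes as CB1 source; competition-equilibrium binding against [3H]CP-55,940.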
Target sequence in this assay (P20272 whole entry): as the sequence (P20272 whole entry, looked up) above

Data set [4] deals with T1, Fatty-acid amide hydrolase 1 (Rattus norvegicus) (UniProt P97612).
T1 sequence (whole entry): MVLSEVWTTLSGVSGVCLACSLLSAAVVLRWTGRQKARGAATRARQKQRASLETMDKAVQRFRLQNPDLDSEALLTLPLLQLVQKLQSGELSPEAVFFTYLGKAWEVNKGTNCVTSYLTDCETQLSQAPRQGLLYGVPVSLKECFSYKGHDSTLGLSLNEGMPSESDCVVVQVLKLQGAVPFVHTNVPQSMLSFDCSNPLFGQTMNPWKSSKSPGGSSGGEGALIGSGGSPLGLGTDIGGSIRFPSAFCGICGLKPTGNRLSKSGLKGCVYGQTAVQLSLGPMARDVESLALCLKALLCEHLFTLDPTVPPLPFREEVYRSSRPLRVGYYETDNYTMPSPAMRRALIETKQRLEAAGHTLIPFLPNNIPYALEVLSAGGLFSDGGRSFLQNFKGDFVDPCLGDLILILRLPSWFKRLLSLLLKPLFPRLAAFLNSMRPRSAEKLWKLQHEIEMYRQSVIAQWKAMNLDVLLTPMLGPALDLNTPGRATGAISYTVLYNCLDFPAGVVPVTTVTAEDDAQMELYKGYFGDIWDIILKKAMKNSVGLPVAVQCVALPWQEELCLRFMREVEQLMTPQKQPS
As to the kind of experiment: Inhibition of rat recombinant His/GST-tagged FAAH expressed in Escherichia coli cells at 1 uM using AAMCA as substrate incubated for 15 mins followed by substrate addition and measured after every 20 mins for 4 hrs by fluorescence based assay relative to control. An outline of the steps:
(§2)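 Fluorescent FAAH assay with arachidonoyl 7-amino-4-methylcoumarin amide as substrate; compound tested at a single concentration of 1 µM; percent inhibition reported.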

The target in data set [5] is Cannabinoid receptor 2 (Homo sapiens) (UniProt P34972). Kind of data set: Displacement of [3H]CP55940 from human CB2 receptor expressed in HEK293 cells by competition-equilibrium binding analysis. It counts as cell-based. In short, it runs like this:
as §1

Data set [6] has as its target T2, Fatty-acid amide hydrolase 1 (Rattus norvegicus, UniProt P97612).
T2 sequence (P97612 whole entry): T1 sequence (whole entry)
Kind of data set: Inhibition of rat recombinant His/GST-tagged FAAH expressed in Escherichia coli cells using AAMCA as substrate incubated for 15 mins followed by substrate addition and measured after every 20 mins for 4 hrs by fluorescence based assay. In short, it runs like this:
(§3)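 Fluorescent enzyme assay in throughput format. Human recombinant FAAH or purified rat FAAH used arachidonoyl 7-amino-4-methylcoumarin amide as substrate; human recombinant MGL was run by a similar fluorometric procedure.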

The target of a further data set is T3, Monoglyceride lipase (Homo sapiens, UniProt Q99685).
T3 sequence (Q99685 whole entry): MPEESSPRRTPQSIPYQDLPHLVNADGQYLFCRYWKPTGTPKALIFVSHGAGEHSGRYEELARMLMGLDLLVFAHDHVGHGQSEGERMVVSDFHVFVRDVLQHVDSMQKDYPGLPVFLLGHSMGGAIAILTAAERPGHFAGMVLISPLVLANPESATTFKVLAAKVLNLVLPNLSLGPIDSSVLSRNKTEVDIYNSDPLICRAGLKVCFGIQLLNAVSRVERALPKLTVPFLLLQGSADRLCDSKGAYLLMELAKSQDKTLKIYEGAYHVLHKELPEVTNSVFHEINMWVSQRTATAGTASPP
Kind of data set: Inhibition of human recombinant His-tagged MGL expressed in Escherichia coli BL21 DE3 cells using AHMMCE as substrate preincubated with enzyme for 15 mins followed by substrate addition and measured after every 15 mins for 3 hrs by fluorescence based assay. An outline of the steps: as §3

Data set [7] is filed under the species Homo sapiens. As to the kind of experiment: Selectivity ratio of IC50 for human full length ABHD6 expressed in Escherichia coli cells to IC50 for human recombinant MBP-tagged FAAH expressed in Escherichia coli cells by fluorescence based assay.
A short description of data set [8]: Selectivity ratio of IC50 for human recombinant His-tagged MGL expressed in Escherichia coli BL21 DE3 cells to IC50 for rat recombinant His/GST-tagged FAAH expressed in Escherichia coli cells by fluorescence based assay.
The target of data set [9] is T4, Fatty-acid amide hydrolase 1 (Homo sapiens) (UniProt O00519).
T4 sequence (whole entry): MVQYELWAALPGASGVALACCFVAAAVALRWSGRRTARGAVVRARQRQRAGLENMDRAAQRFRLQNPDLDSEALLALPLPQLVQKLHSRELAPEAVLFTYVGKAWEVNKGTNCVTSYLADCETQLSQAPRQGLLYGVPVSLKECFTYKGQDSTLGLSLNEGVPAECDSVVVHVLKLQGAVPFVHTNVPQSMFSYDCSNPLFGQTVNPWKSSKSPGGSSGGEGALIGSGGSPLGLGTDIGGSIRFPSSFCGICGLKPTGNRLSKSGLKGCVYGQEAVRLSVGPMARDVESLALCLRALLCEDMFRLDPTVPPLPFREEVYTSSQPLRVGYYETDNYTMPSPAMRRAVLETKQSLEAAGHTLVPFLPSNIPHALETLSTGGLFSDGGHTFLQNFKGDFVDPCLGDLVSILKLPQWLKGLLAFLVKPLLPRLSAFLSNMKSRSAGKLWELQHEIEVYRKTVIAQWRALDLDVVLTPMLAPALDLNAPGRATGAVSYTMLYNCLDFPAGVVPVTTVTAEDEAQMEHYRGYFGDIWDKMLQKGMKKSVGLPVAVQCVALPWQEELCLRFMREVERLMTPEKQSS
As to the kind of experiment: Inhibition of human recombinant MBP-tagged FAAH expressed in Escherichia coli cells at 1 uM using AAMCA as substrate incubated for 15 mins followed by substrate addition and measured after every 20 mins for 4 hrs by fluorescence based assay relative to control. An outline of the steps: as §2

Data set [10] can be described thus: Selectivity ratio of IC50 for human full length ABHD6 expressed in Escherichia coli cells to IC50 for rat recombinant His/GST-tagged FAAH expressed in Escherichia coli cells by fluorescence based assay.
Data set [11] is filed under the species Homo sapiens. As to the kind of experiment: Selectivity ratio of IC50 for human recombinant His-tagged MGL expressed in Escherichia coli BL21 DE3 cells to IC50 for human recombinant MBP-tagged FAAH expressed in Escherichia coli cells by fluorescence based assay.
In data set [12] the target is T5, Fatty-acid amide hydrolase 1 (Homo sapiens, UniProt O00519).
T5 sequence (O00519 whole entry): T4 sequence (whole entry)
Kind of data set: Inhibition of human recombinant MBP-tagged FAAH expressed in Escherichia coli cells using AAMCA as substrate incubated for 15 mins followed by substrate addition and measured after every 20 mins for 4 hrs by fluorescence based assay. An outline of the steps:
as §3

A short description of data set [13]: Stability in human gastric fluid assessed as half life. Format: ADME, tissue-based, Gastric juice. In short, it runs like this: (§4)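 Stability assessed as half-life in human, rat and mouse plasma and gastric fluid, and in human, rat and mouse liver microsomal preparations.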
Data set [14] is described as follows: Stability in rat plasma assessed as half life. Format: ADME, cell-free. An outline of the steps:
as §4

Data set [15] in a line: Stability in mouse plasma assessed as half life. It counts as ADME, cell-free. In short, it runs like this: as §4
A short description of data set [16]: Stability in rat liver microsomes assessed as half life. It counts as ADME, Microsome. In short, it runs like this:
as §4
Background: Microsomes from liver hold many membrane-bound enzymes, among them those of drug oxidation.

Data set [17] is described as follows: Stability in human liver microsomes assessed as half life. It counts as ADME, Microsome. In short, it runs like this: as §4
Data set [18] is described as follows: Stability in mouse liver microsomes assessed as half life. Format: ADME, Microsome. An outline of the steps:
as §4

Data set [19] is described as follows: Stability in mouse gastric fluid assessed as half life. It counts as ADME, tissue-based, Gastric juice. An outline of the steps: as §4
Data set [20] can be described thus: Stability in human plasma assessed as half life. It counts as ADME, cell-free. An outline of the steps:
as §4

Data set [21] is described as follows: Stability in rat gastric fluid assessed as half life. It counts as ADME, tissue-based, Gastric juice. An outline of the steps: as §4

Sequence of Cannabinoid receptor 2 (Mus musculus) (P47936 whole entry): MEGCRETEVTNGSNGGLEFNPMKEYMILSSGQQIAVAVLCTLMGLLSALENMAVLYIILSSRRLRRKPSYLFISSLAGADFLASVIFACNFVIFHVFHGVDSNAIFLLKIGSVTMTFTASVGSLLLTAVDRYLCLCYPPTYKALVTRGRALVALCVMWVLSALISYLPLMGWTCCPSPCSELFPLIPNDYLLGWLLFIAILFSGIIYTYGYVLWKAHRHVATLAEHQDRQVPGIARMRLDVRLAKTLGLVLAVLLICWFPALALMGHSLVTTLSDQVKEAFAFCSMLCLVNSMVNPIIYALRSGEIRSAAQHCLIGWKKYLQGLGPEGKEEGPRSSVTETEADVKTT
Sequence of Cannabinoid receptor 2 (Homo sapiens) (P34972 whole entry): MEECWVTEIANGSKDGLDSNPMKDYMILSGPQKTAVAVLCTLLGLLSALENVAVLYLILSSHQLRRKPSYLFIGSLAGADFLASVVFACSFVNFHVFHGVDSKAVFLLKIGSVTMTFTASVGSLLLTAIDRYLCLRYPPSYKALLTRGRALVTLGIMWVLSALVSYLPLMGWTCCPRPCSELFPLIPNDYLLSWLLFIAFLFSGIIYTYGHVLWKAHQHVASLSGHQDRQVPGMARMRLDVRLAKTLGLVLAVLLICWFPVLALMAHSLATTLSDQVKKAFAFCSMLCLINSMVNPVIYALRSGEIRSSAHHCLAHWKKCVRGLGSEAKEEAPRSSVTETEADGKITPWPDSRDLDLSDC

On to `O=C(Oc1cccc(N2CCS(=O)(=O)CC2)c1)N1CCN(c2ccc(F)cc2)CC12CC2`, for which the outcome in data set [1], in data set [2], in [3] and in [5] was inactive. Besides, in data set [4], the inhibition is 54%.

In the case of `O=C(Oc1cccc(N2CCS(=O)(=O)CC2)c1)N1C[C@@H]2C[C@H]1CN2c1ccc(F)cc1`, the values for the pIC50 (in data set [6]; on Monoglyceride lipase) were 6.47 and less than 6.00, respectively. In addition, the outcome in data set [1], in data set [2], in data set [3] and in [5] was inactive. Besides, the Ratio IC50 (in the data set listed under Homo sapiens [7]; in data set [8]; in data set [10]; in the data set listed under Homo sapiens [11]) was more than 1000 throughout. In addition, the inhibition in [9] was 67%.

For `O=C(Oc1cccc(N2CCS(=O)(=O)CC2)c1)N1CCC2(CC1)COC2`, at Monoglyceride lipase, the pIC50 is less than 6.00. Besides, the outcome in [1], in [2], in data set [3] and in [5] was inactive. For the same compound, the Ratio IC50 (in the data set filed under Homo sapiens [7]; in data set [8]; in data set [10]; in the data set listed under Homo sapiens [11]) was more than 1000 throughout. Besides, the inhibition entry in [9] and in data set [4] was “inactive” each time.

Consider `C[C@@H]1CN(C(=O)Oc2cccc(N3CCS(=O)(=O)CC3)c2)[C@@H](C)CN1c1ccc(F)cc1`, for which the outcome in [1], in data set [2], in data set [3] and in [5] was inactive. For the same compound, the inhibition in data set [4] was 35%.

Turning to `O=C(Oc1cccc(N2CCS(=O)(=O)CC2)c1)N1CCN(c2ccnnc2)CC1`, the pIC50 at Monoglyceride lipase was less than 6.00. In addition, the result in [1], in data set [2], in data set [3] and in data set [5] was inactive. Further, the Ratio IC50 (in the data set listed under Homo sapiens [7]; in data set [8]; in data set [10]; in the data set listed under Homo sapiens [11]) was more than 1000 throughout. Further, the inhibition result in data set [9] and in data set [4] was “inactive” each time.

`COc1ccc(N2CCN(C(=O)Oc3cccc(N4CCS(=O)(=O)CC4)c3)[C@@H](C(C)C)C2)cc1`: the outcome in data set [1], in data set [2], in [3] and in data set [5] was inactive. The inhibition entry in data set [9] and in data set [4] was “inactive” each time.

Regarding `O=C(Oc1cccc(N2CCCCC2)c1)N1CCC(c2ccc(F)cc2)CC1`, the results for the pIC50 (in [12]; in [6]; on Monoglyceride lipase) were 7.40, 8.17 and less than 6.00, respectively. Also, the half-life in [13] is more than 60 min; in data set [14], more than 60 min; in [15], more than 60 min; in [16], 15 to 25 min; in [17], 15 to 25 min; in data set [18], 15 to 25 min. Besides, the half-life in data set [19], in [20] and in data set [21] was more than 60 min each time. The outcome in data set [1], in [2], in [3] and in data set [5] was inactive. The Ratio IC50 (in the data set filed under Homo sapiens [7]; in data set [8]; in data set [10]; in the data set filed under Homo sapiens [11]) was more than 1000 in each case.

For `C[C@H]1CN(c2ccccc2)CCN1C(=O)Oc1cccc(N2CCS(=O)(=O)CC2)c1`, the result in data set [1], in [2], in data set [3] and in [5] was inactive. For the same compound, the inhibition result in [9] and in [4] was “inactive” throughout.

For orientation: inhibition means the relative decrease from the control value, in per cent. As a reminder, the pIC50 is −log10 of the IC50, conventionally taken in molar units. As a reminder, the half-life is the time in which the quantity being followed falls by half.
